In ChEMBL document CHEMBL2177000, “Pharmacokinetic optimization of class-selective histone deacetylase inhibitors and identification of associated candidate predictive biomarkers of hepatocellular carcinoma tumor response” (J Med Chem, 2012):

What was measured:
[1] = Cmax in BALB/C mouse at 5 mg/kg, po or 1 mg/kg, iv by LC-MS/MS method; format: ADME, organism-based; conditions: in vivo
Method in brief: (§1)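 BALB/C nude mice (15−20 g) given 5 mg/kg po and 1 mg/kg iv; blood collected at eight (po) or nine (iv) time points into sodium heparin tubes, plasma stored at −20 °C, measured by LC-MS/MS and analysed noncompartmentally.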

[2] = Half life in BALB/C mouse at 5 mg/kg, po or 1 mg/kg, iv by LC-MS/MS method; format: ADME, organism-based; conditions: in vivo; method in brief: as §1
[3] = AUC in BALB/C mouse at 5 mg/kg, po or 1 mg/kg, iv by LC-MS/MS method; format: ADME, organism-based; conditions: plasma; method in brief: as §1
[4] = Clearance in BALB/C mouse at 5 mg/kg, po or 1 mg/kg, iv by LC-MS/MS method; format: ADME, organism-based; conditions: in vivo; method in brief: as §1
[5] = Clearance in human liver microsomes at 1 uM incubated for 10 mins by LC-MS/MS method; format: ADME, Microsome
Method in brief: (§2)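 Liver microsomes (human or mouse, 0.5 mg/mL) in 100 mM potassium phosphate pH 7.4 with 1 μM compound, prewarmed 10 min at 37 °C, started with NADPH (10 mM); stopped at 0, 3, 6, 9, 15, 30 min with ice-cold methanol containing tolbutamide internal standard; LC-MS/MS. Hepatic clearance (mL/min/kg) calculated from intrinsic clearance.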

[6] = Clearance in mouse liver microsomes at 1 uM incubated for 10 mins by LC-MS/MS method; format: ADME, Microsome; method in brief: as §2
[7] = Oral bioavailability in BALB/C mouse at 5 mg/kg by LC-MS/MS method; format: ADME, organism-based; conditions: in vivo; method in brief: as §1
[8] = Volume of distribution at steady state in BALB/C mouse at 5 mg/kg, po or 1 mg/kg, iv by LC-MS/MS method; format: ADME, organism-based; conditions: in vivo, read-out: Vdss
Method in brief: (§3)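 Nude-mouse PK at reduced doses, 1 mg/kg iv bolus (5% DMSO, 40% PEG400, 55% saline) and 5 mg/kg oral gavage (microcrystalline cellulose microsuspension); plasma from serial heparinized blood samples (eight po, nine iv time points) quantified by LC-MS/MS, parameters by noncompartmental methods.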

[9] = Tmax in BALB/C mouse at 5 mg/kg, po or 1 mg/kg, iv by LC-MS/MS method; format: ADME, organism-based; conditions: in vivo; method in brief: as §3
[10] = molecular target: Histone deacetylase (Homo sapiens) (UniProt Q13547+O15379+Q9UBN7+Q92769+Q9UQL6+Q8WUI4+Q9BY41+Q96DB2+P56524+Q9UKV0+Q969S8); test: Inhibition of Class 1 histone deacetylase in human HeLa cells assessed as induction in p21 protein expression at 3 uM incubated for 16 hrs by luciferase reporter gene assay relative to HDAC inhibitor entinostat; format: cell-based; set-up: scale not given: the % may be the effect or the level left
[11] = Clearance in Sprague-Dawley rat at 10 mg/kg, po or 2 mg/kg, iv by LC-MS/MS method; format: ADME, organism-based; conditions: in vivo
Method in brief: (§4)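 Male Sprague−Dawley rats (250 ± 20 g; N = 3); iv bolus 2 mg/kg in 5% DMSO/40% PEG400/55% saline and/or gavage 10 mg/kg in 0.445% microcrystalline cellulose microsuspension; plasma from heparinized blood at eight (po) or nine (iv) time points, LC-MS/MS, noncompartmental analysis.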

[12] = Cmax in Sprague-Dawley rat at 10 mg/kg, po or 2 mg/kg, iv by LC-MS/MS method; format: ADME, organism-based; conditions: in vivo; method in brief: as §4
[13] = Oral bioavailability in Sprague-Dawley rat at 10 mg/kg by LC-MS/MS method; format: ADME, organism-based; conditions: in vivo
Method in brief: (§5)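 Single-dose PK: iv bolus 2 mg/kg in 5% DMSO/40% PEG400/55% saline and/or oral gavage 10 mg/kg as 0.445% microcrystalline cellulose microsuspension; BALB/C nude mice (15−20 g, N = 16 per arm) or male Sprague−Dawley rats (250 ± 20 g, N = 3). Blood at eight (po) or nine (iv) time points into sodium heparin, plasma by LC-MS/MS, noncompartmental analysis.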

[14] = Tmax in Sprague-Dawley rat at 10 mg/kg, po or 2 mg/kg, iv by LC-MS/MS method; format: ADME, organism-based; conditions: in vivo; method in brief: as §5
[15] = Volume of distribution at steady state in Sprague-Dawley rat at 10 mg/kg, po or 2 mg/kg, iv by LC-MS/MS method; format: ADME, organism-based; conditions: in vivo, read-out: Vdss; method in brief: as §5
[16] = AUC in Sprague-Dawley rat at 10 mg/kg, po or 2 mg/kg, iv by LC-MS/MS method; format: ADME, organism-based; conditions: plasma; method in brief: as §4
[17] = Clearance in BALB/C mouse at 10 mg/kg, po or 2 mg/kg, iv by LC-MS/MS method; format: ADME, organism-based; conditions: in vivo
Method in brief: (§6)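 Female-unspecified BALB/C nude mice (15−20 g, N = 16 per arm); iv bolus 2 mg/kg in 5% DMSO/40% PEG400/55% saline and/or oral gavage 10 mg/kg as 0.445% microcrystalline cellulose microsuspension. Blood sampled at nine (iv) or eight (po) time points into sodium heparin tubes; plasma by LC-MS/MS; noncompartmental analysis.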

Mus musculus [18] = test: Tmax in BALB/C mouse at 10 mg/kg, po or 2 mg/kg, iv by LC-MS/MS method; format: ADME, organism-based; conditions: in vivo; method in brief: as §5
Mus musculus [19] = test: Oral bioavailability in BALB/C mouse at 10 mg/kg by LC-MS/MS method; format: ADME, organism-based; conditions: in vivo
Method in brief: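 Bioavailability from single-dose iv (2 mg/kg, 5% DMSO/40% PEG400/55% saline) and oral gavage (10 mg/kg, 0.445% microcrystalline cellulose microsuspension) studies in BALB/C nude mice (N = 16 per arm); plasma at eight (po) or nine (iv) time points, LC-MS/MS, noncompartmental analysis.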

Mus musculus [20] = test: AUC in BALB/C mouse at 10 mg/kg, po or 2 mg/kg, iv by LC-MS/MS method; format: ADME, organism-based, Plasma; conditions: in vivo; method in brief: as §6
Mus musculus [21] = test: Half life in BALB/C mouse at 10 mg/kg, po or 2 mg/kg, iv by LC-MS/MS method; format: ADME, organism-based; conditions: in vivo; method in brief: as §6
Mus musculus [22] = test: Cmax in BALB/C mouse at 10 mg/kg, po or 2 mg/kg, iv by LC-MS/MS method; format: ADME, organism-based; conditions: in vivo; method in brief: as §6

SMILES	Cmax [1]	half-life [2]	AUC [3]	clearance [4]	CLhep predicted at 1 µM [5]	CLhep predicted at 1 µM [6]	bioavailability [7]	Vd [8]	Tmax [9]	Activity [10]	further results
CN1C[C@H](C(=O)Nc2ccc(Cl)cc2)[C@@H](c2ccc(/C=C/C(=O)Nc3ccccc3N)cn2)C1 (racemic)	60 ng/mL	4.6 h	204 ng·h/mL	79 mL/min/kg	6 mL/min/kg	36 mL/min/kg	19%	4 L	0.17 h	100%	
CN1C[C@H](C(=O)Nc2ccc(Cl)cc2)[C@@H](c2ccc(/C=C/C(=O)Nc3ccccc3N)nn2)C1 (racemic)					12 mL/min/kg	41 mL/min/kg				> 300%	clearance [11]: 120 mL/min/kg; Cmax [12]: 33 ng/mL; bioavailability [13]: 9%; Tmax [14]: 4 h; Vd [15]: 19 L; AUC [16]: 116 ng·h/mL
CN1C[C@H](C(=O)Nc2ccc(F)cc2)[C@@H](c2ccc(/C=C/C(=O)Nc3ccccc3N)cc2)C1 (racemic)	170 ng/mL	5 h	624 ng·h/mL	127 mL/min/kg	5 mL/min/kg	34 mL/min/kg	95%	16 L	2 h	250%	
CN1C[C@H](C(=O)Nc2ccc(Cl)cc2)[C@@H](c2ccc(/C=C/C(=O)Nc3ccccc3N)cc2)C1 (racemic)					5 mL/min/kg	35 mL/min/kg					clearance [17]: 39 mL/min/kg; Tmax (Mus musculus [18]): 1 h; F (Mus musculus [19]): 75%; AUC (Mus musculus [20]): 2946 ng·h/mL; t1/2 (Mus musculus [21]): 14 h; Cmax (Mus musculus [22]): 324 ng/mL
